Assay results reported in PMC4431436 (Oncology Reports, 2015).
“Also recorded” adds a separate entry of the source. Like-named read-outs stand apart in the source and are kept apart here.

Key:
murine B16F10 melanoma = test: lung metastasis in the murine B16F10 melanoma prevention model; type: in vivo, B6D2F1 hybrid female mice; details: for total tumor colony number on lung surface: Veh 90±5, mean ± SEM
Outline: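 6-week-old B6D2F1 females got 1.5×10⁵ B16F10 cells (cultured in DMEM/10% FBS) by i.v. tail vein. Necropsy ~2 weeks. Surface colonies counted across five lung regions; formalin-fixed frontal H&E sections for tumor area. Mean ± SEM; ANOVA/Tukey or t-test; Fisher's PLSD for area.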

[1] = test system: B16F10-luc melanoma cells; test: bioluminescent imaging of de novo lung metastasis, B16F10-luc melanoma model; type: in vivo, (nu/nu) female mice
Outline: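 8-week-old nu/nu females got 2.5×10⁵ G418-selected luciferase-expressing B16F10 cells i.v. From day 1, saline or test compound 300 mg/kg p.o. b.i.d. for two weeks; n=10/group. Imaged on days 0, 3, 8, 11 and 15 under 2.5% isoflurane after D-luciferin 90 mg/kg i.p. Total flux (photons/s) taken in head, lung and abdomen ROIs, dorsal and ventral. Then ex vivo lung imaging and surface colony counts. Mean ± SEM.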

human integrin α5β1 = test: cell adhesion assay, HeK293 overexpressing α5β1 to fibronectin; type: cell-based; details: relative to αvβ3-mediated adhesion
Outline: (§1)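 Stably transfected HEK293 cells overexpressing a human integrin, 25×10³ cells/well, attached for 2 h at 37°C in a humidified incubator, with or without increasing concentrations of test compound. Wells were coated with vitronectin (αvβ3, αvβ5), fibrinogen (αIIbβ3) or fibronectin (α5β1). Non-attached cells were washed off. Attached cells were quantified by colorimetric hexosaminidase activity against a per-line standard curve; mean of triplicates.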

[2] = cited from earlier work
human integrin αIIbβ3 = test: cell adhesion assay, HeK293 overexpressing αIIbβ3 to fibrinogen; type: cell-based; details: relative to αvβ3-mediated adhesion
Outline: as §1

[3] = test system: osteoclastic bone resorption; details: read-out: IC50, inhibition of osteoclastic bone resorption; in vitro; cited from earlier work
[4] = cited from earlier work; remark: listed apart in the source
[5] = ovariectomized rats; cited from earlier work
[6] = body weight of mice injected with B16F10 melanoma; type: in vivo, B6D2F1 hybrid female mice; details: 100 and 300 mg/kg, p.o., b.i.d., over the study duration
[7] = target: T1, purified rat αvβ3 integrin (Rattus norvegicus, UniProt F1LZX9+Q8R2H2); test: 3H-MK-0429 binding assay with purified receptor
T1 sequence (F1LZX9 31-1043): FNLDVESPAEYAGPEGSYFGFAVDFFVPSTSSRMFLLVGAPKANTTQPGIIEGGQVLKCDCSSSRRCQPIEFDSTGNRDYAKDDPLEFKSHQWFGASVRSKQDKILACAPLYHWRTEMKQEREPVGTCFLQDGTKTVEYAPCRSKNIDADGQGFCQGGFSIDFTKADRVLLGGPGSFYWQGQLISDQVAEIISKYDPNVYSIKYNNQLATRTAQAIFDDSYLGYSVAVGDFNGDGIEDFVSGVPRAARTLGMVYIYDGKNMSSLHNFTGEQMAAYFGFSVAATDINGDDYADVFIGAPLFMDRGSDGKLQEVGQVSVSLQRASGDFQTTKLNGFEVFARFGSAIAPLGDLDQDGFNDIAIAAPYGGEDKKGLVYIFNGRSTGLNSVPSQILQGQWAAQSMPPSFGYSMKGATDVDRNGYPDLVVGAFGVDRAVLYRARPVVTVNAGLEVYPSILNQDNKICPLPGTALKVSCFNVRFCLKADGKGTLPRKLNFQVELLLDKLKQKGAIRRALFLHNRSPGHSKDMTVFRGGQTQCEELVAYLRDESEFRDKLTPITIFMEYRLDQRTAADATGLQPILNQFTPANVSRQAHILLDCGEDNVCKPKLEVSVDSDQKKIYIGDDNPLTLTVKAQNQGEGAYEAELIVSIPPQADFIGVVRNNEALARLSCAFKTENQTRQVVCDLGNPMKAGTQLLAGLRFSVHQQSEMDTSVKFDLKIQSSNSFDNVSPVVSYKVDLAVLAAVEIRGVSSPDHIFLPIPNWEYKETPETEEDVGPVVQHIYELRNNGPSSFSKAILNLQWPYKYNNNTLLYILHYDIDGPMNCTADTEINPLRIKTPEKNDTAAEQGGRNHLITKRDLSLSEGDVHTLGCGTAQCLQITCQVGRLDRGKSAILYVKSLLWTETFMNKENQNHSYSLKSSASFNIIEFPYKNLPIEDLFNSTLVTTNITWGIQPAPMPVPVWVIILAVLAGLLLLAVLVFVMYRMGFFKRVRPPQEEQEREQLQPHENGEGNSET
T1 sequence (Q8R2H2 26-787): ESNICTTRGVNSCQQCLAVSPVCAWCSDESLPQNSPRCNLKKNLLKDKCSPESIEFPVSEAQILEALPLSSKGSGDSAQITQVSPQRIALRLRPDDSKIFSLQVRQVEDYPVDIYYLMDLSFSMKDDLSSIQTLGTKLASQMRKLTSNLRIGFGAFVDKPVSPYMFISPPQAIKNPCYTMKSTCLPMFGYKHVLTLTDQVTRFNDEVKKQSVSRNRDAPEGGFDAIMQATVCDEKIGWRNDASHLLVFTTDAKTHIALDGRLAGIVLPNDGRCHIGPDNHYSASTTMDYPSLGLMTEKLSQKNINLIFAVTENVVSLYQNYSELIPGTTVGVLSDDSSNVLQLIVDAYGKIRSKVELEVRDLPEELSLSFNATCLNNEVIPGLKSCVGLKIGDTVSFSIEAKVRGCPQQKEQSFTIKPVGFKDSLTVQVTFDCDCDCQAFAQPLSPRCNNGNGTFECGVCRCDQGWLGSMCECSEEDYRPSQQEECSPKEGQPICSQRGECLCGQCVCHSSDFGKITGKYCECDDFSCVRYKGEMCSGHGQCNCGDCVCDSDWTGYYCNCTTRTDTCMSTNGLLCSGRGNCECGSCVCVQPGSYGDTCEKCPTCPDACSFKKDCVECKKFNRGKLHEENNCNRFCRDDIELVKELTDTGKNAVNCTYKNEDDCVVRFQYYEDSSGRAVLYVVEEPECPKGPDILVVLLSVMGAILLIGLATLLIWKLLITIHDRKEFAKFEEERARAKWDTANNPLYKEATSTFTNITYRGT

[8] = target: purified human αvβ3 integrin (Homo sapiens, UniProt P05106+P06756); test: 3H-MK-0429 binding assay with purified receptor
[9] = target: purified murine αvβ3 integrin (Mus musculus, UniProt O54890+P43406); test: 3H-MK-0429 binding assay with purified receptor
[10] = ovariectomized monkeys; cited from earlier work
human integrin αvβ5 = test: cell adhesion assay, HeK293 overexpressing αvβ5 to vitronectin; type: cell-based; details: relative to αvβ3-mediated adhesion
Outline: as §1

human integrin αvβ3 = human integrin αvβ3 (Homo sapiens, UniProt P05106+P06756); test: cell adhesion assay, HeK293-αvβ3 cells to vitronectin; type: cell-based
Outline: as §1

[11] = approximately; cited from earlier work
metastatic melanoma [12] = details: intravenously twice weekly; stage IV or unresectable stage III; cited from earlier work
metastatic melanoma [13] = details: 8 mg/kg once weekly, i.v.; stage IV metastatic melanoma; cited from earlier work
[14] = 300 mg/kg, p.o., b.i.d., day 11

Chain of human integrin αvβ3 (P06756 891-1048): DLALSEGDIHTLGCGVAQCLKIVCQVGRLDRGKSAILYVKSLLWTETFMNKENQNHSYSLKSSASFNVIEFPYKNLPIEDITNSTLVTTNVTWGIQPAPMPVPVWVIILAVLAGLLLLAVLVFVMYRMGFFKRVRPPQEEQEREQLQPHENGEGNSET
Chain of human integrin αvβ3 (P05106 27-788): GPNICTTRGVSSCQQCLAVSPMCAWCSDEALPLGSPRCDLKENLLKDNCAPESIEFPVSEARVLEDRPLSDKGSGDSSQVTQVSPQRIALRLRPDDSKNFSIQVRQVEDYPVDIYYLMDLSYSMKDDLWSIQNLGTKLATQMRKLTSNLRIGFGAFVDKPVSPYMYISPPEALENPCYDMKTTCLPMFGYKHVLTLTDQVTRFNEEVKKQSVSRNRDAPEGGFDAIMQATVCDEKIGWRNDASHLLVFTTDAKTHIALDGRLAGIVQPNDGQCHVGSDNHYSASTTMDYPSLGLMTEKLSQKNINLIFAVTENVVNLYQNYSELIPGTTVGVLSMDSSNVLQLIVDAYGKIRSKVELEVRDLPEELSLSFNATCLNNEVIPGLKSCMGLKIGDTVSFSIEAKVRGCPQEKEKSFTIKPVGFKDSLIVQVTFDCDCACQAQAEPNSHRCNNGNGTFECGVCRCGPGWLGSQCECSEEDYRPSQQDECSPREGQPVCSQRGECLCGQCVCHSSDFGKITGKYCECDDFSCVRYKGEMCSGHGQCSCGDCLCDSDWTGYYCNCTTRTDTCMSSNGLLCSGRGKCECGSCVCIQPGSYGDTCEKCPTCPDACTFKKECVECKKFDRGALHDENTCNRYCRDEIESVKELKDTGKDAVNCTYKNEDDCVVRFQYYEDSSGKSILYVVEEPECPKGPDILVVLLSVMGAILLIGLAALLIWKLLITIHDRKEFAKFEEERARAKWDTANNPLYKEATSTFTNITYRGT
Chain of human integrin αvβ3 (P06756 31-889): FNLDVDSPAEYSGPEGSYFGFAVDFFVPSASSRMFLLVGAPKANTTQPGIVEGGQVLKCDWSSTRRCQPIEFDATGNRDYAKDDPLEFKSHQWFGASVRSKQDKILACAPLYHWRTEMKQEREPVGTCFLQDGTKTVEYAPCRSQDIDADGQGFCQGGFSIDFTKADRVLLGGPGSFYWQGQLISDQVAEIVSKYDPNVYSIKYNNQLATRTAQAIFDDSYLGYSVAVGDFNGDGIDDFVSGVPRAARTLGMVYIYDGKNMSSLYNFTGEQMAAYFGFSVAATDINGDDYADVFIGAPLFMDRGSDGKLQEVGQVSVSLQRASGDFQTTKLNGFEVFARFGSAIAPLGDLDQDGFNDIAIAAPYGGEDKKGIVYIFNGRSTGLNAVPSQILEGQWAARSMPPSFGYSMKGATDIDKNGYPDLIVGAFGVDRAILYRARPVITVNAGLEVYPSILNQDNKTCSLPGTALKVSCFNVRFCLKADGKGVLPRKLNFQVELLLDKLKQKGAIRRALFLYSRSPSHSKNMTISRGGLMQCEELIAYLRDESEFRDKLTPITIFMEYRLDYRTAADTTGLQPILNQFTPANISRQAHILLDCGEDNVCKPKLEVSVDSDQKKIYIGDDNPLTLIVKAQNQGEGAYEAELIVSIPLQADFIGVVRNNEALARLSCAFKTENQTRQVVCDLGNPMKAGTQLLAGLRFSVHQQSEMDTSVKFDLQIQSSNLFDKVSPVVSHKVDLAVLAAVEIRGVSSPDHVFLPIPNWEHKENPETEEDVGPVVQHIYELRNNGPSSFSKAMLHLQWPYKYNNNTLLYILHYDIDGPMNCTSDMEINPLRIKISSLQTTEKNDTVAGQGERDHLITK
Chain of purified murine αvβ3 integrin (P43406 31-885): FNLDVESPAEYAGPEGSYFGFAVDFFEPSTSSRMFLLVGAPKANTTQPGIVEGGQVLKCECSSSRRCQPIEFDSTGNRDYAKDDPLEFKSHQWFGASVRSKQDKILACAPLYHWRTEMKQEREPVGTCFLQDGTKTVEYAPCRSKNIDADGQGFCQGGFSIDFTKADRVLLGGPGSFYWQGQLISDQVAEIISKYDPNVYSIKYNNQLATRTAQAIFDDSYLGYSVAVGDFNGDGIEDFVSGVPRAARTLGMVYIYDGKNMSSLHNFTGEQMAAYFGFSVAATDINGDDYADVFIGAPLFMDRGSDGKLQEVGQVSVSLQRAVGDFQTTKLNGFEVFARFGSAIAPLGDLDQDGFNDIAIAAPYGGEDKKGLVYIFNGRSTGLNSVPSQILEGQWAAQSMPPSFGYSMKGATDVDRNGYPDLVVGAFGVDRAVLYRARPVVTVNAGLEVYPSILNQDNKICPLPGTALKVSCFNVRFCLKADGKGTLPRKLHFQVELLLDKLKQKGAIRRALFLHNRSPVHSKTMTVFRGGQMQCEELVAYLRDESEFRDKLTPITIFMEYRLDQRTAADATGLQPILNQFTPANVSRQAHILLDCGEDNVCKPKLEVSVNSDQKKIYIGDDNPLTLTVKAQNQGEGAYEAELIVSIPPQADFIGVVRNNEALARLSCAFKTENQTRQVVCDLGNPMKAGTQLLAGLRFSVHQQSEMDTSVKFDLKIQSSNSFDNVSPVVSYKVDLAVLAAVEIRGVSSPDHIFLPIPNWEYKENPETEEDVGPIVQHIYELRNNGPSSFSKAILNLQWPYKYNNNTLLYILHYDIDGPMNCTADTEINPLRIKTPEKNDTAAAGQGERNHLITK
Chain of purified murine αvβ3 integrin (P43406 887-1044): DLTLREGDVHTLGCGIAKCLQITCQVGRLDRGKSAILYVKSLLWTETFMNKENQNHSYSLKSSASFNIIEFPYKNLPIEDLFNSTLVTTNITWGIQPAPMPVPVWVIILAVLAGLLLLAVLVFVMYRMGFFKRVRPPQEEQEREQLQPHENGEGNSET
Chain of purified murine αvβ3 integrin (O54890 26-787): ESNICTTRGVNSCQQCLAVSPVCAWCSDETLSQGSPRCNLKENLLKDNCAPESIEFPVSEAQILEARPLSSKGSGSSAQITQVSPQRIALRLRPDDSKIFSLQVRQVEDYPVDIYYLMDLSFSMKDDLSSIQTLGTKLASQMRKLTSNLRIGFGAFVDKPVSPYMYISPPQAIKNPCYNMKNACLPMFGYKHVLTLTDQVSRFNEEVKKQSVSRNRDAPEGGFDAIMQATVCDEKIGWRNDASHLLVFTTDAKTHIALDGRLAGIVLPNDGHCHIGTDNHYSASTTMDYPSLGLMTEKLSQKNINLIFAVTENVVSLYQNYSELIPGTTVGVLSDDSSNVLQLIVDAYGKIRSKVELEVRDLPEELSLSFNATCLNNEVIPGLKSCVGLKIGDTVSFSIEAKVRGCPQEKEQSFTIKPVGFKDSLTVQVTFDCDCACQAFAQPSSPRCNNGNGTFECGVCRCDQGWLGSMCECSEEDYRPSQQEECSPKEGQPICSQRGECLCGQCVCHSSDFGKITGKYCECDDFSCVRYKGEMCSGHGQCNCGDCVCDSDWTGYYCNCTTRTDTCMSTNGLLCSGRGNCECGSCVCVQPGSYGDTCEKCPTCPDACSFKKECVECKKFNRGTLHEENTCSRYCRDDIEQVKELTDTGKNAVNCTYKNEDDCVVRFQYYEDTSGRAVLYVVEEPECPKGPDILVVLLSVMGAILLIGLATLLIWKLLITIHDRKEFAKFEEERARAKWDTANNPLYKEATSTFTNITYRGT
Chain of purified human αvβ3 integrin (P05106 27-788): as the sequence (P05106 27-788) above
Chain of purified human αvβ3 integrin (P06756 31-889): as the sequence (P06756 31-889) above
Chain of purified human αvβ3 integrin (P06756 891-1048): as the sequence (P06756 891-1048) above

In the case of O=P1(N(CCCl)CCCl)NCCCO1 (stereo not drawn) [Cyclophosphamide, cyclophosphamide, reference compound], the “reduction of tumor colony number vs vehicle” value (murine B16F10 melanoma; 300 mg/kg, i.p., q.d.) is reported as 99%.

For COc1ccc([C@H](CC(=O)O)N2CCN(CCCc3ccc4c(n3)NCCC4)C2=O)cn1 [MK-0429, 3(S)-(6-methoxypyridin-3-yl)-3-[2-oxo-3-[3-(5,6,7,8-tetrahydro-[1,8]-naphthyridin-2-yl)propyl]imidazolidin-1-yl] propionic acid], the “reduction of visible metastatic colonies counted on the ex vivo lung surface” value ([1]; 300 mg/kg twice daily for two weeks, p<0.05 vs. Veh) was 32%, the “decrease of metastasis in the lungs, ex vivo bioluminescence, vs vehicle” value ([1]; 300 mg/kg, p.o., b.i.d.) was ~ 40% and the “ex vivo lung tumor burden (bioluminescence)” value ([1]; 300 mg/kg, p.o., b.i.d., Veh 118.1±27.1, not statistically significant) was 69.9±5.9 ×10^5 photons/sec. For the same molecule, the “reduction of melanoma burden in the ventral lung (bioluminescence) vs vehicle” value ([1]; 300 mg/kg, p.o., b.i.d., day 8) was 38%, the “reduction of tumor metastases in the dorsal lung (bioluminescence) vs vehicle” value (“reduction of tumor metastases” below) ([1]; 300 mg/kg, p.o., b.i.d., day 8) was 15% and the “reduction of melanoma burden in the ventral lung (bioluminescence) vs vehicle” value [1, 14] was 37%. The “reduction of tumor metastases” value [1, 14] was 54%, the “reduction of tumor metastases” value ([1]; 300 mg/kg, p.o., b.i.d., day 15, p=0.0561 vs. Veh) was 38% and the “fold less active in blocking adhesion mediated by α5β1 to fibronectin” value (human integrin α5β1) was > 1,000 fold. For the same molecule, the “bone mineral density at the spine and hip compared to placebo” value ([2]; 100 or 400 mg once daily, or 200 mg twice daily for 12 months) was “significant increase”, the tolerability ([2]; postmenopausal women with osteoporosis) was “well tolerated and without serious adverse events” and the “fold less active in blocking adhesion mediated by αIIbβ3 to fibrinogen” value (human integrin αIIbβ3) was > 1,000 fold. For the same molecule, the IC50 [3] was 12.2 ± 4.5 nM, the “bone resorption marker urinary N-telopeptide” value ([4]; 200 and 1,600 mg orally, twice daily for four weeks) was “significantly decreased” and the tolerability ([4]; up to 1,600 mg twice daily for four weeks) was “well tolerated at this high dose; also recorded: well tolerated and without serious adverse events”. For the same molecule, the bone mass [5] was “increases bone mass”, the bone turnover [5] was “significantly reduces bone turnover” and the “effect on body weight” value [6] was “no significant weight loss”. For the same molecule, the Kd [7] was 1.23 ± 0.11 nM, the “reduction of tumor colony number vs vehicle” value (murine B16F10 melanoma; 100 mg/kg, p.o., b.i.d.) was 64% and the “total tumor colony number on lung surface” value (murine B16F10 melanoma; 100 mg/kg, p.o., b.i.d.) was 33±6. For the same molecule, the “total tumor area in lung sections (H&E)” value (murine B16F10 melanoma; 300 mg/kg, b.i.d., Veh 11.1±0.4, n=5/group) was 5.0±0.7 mm^2, the “reduction of tumor colony number vs vehicle” value (murine B16F10 melanoma; 300 mg/kg, p.o., b.i.d.) was 57% and the “total tumor colony number on lung surface” value (murine B16F10 melanoma; 300 mg/kg, p.o., b.i.d.) was 39±9. For the same molecule, the “reduction of melanoma colonies in all lung regions” value (murine B16F10 melanoma; 100 and 300 mg/kg, p.o., b.i.d., five lung regions) was 53–68%, the Kd [8] was 0.33 ± 0.04 nM and the Kd [9] was 0.56 ± 0.07 nM. The bone mass [10] was “increases bone mass”, the bone turnover [10] was “significantly reduces bone turnover” and the “fold less potent in blocking adhesion of HeK293-αvβ5 to vitronectin” value (human integrin αvβ5) was ~ 100 fold. The IC50 (human integrin αvβ3) was 0.58 ± 0.3 nM.

For Cilengitide [reference compound], the half-life [11] is given as 2 to 4 h and the “clinical efficacy as single-agent therapy for advanced melanoma” value (metastatic melanoma [12]) is given as “minimal clinical efficacy”.

B1: etaracizumab: monoclonal antibody against αvβ3 (antibody, chains of the INN, looked up, V domains shown)
VH: QVQLVESGGGVVQPGRSLRLSCAASGFTFSSYDMSWVRQAPGKGLEWVAKVSSGGGSTYYLDTVQGRFTISRDNSKNTLYLQMNSLRAEDTAVYYCARHLHGSFASWGQGTTVTVSS
VL: EIVLTQSPATLSLSPGERATLSCQASQSISNFLHWYQQRPGQAPRLLIRYRSQSISGIPARFSGSGSGTDFTLTISSLEPEDFAVYYCQQSGSWPLTFGGGTKVEIK
For B1, the “median survival rate, alone vs in combination with dacarbazine” value (metastatic melanoma [13]) is given as “not different” and the half-life [11] is given as “a few days”.
